Columns and labels:
Format in all cases: functional
HCT-15 = assay: Anticancer activity against human HCT15 cells assessed as cell growth at 10^-5 M after 48 hrs by SRB assay; settings: HCT-15, 48 h, read-out: Activity
In short: (§1)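 NCI-60 single-dose screen at one concentration. Cells grown in RPMI 1640 with 5% FBS and 2 mM L-glutamine, plated at 5000–40,000 cells/well, and pre-incubated 24 h at 37 °C in 5% CO2 before DMSO-dissolved drug was added. Cells fixed with TCA, SRB-stained, absorbance read at 515 nm. Percent growth calculated against time-zero and untreated control plates.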

HOP-62 = assay: Anticancer activity against human HOP62 cells assessed as cell growth at 10^-5 M after 48 hrs by SRB assay; settings: HOP-62, 48 h, read-out: Activity; in short: as §1
NCI-H460 = assay: Anticancer activity against human NCI-H460 cells assessed as cell growth at 10^-5 M after 48 hrs by SRB assay; settings: NCI-H460, 48 h, read-out: Activity
SN12C = assay: Anticancer activity against human SN12C cells assessed as cell growth at 10^-5 M after 48 hrs by SRB assay; settings: read-out: Activity
NCI/ADR-RES = assay: Anticancer activity against human NCI/ADR-RES cells assessed as cell growth at 10^-5 M after 48 hrs by SRB assay; settings: read-out: Activity
KM12 = assay: Anticancer activity against human KM12 cells assessed as cell growth at 10^-5 M after 48 hrs by SRB assay; settings: KM12, 48 h, read-out: Activity; in short: as §1
OVCAR-8 = assay: Anticancer activity against human OVCAR8 cells assessed as cell growth at 10^-5 M after 48 hrs by SRB assay; settings: OVCAR-8, 48 h, read-out: Activity
SNB-75 = assay: Anticancer activity against human SNB75 cells assessed as cell growth at 10^-5 M after 48 hrs by SRB assay; settings: SNB-75, 48 h, read-out: Activity
In short: (§2)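 NCI-60 single-dose screen: cells in RPMI 1640 with 5% FBS and 2 mM L-glutamine, plated at 5000–40,000 cells/well by doubling time, and preincubated 24 h at 37 °C. Compound given at one concentration from DMSO stock. Cells TCA-fixed and SRB-stained, absorbance at 515 nm. Percent growth relative to time-zero and untreated controls; inhibition % = 100 − growth %.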

NCI-H23 = assay: Anticancer activity against human NCI-H23 cells assessed as cell growth at 10^-5 M after 48 hrs by SRB assay; settings: NCI-H23, 48 h, read-out: Activity
K562 = assay: Anticancer activity against human K562 cells assessed as cell growth at 10^-5 M after 48 hrs by SRB assay; settings: K562, 48 h, read-out: Activity; in short: as §1
OVCAR-3 = assay: Anticancer activity against human OVCAR3 cells assessed as cell growth at 10^-5 M after 48 hrs by SRB assay; settings: OVCAR-3, 48 h, read-out: Activity
SK-OV-3 = assay: Anticancer activity against human SKOV3 cells assessed as cell growth at 10^-5 M after 48 hrs by SRB assay; settings: SK-OV-3, 48 h, read-out: Activity
U-251 = assay: Anticancer activity against human U251 cells assessed as cell growth at 10^-5 M after 48 hrs by SRB assay; settings: U-251, 48 h, read-out: Activity; in short: as §2
HCC 2998 = assay: Anticancer activity against human HCC2998 cells assessed as cell growth at 10^-5 M after 48 hrs by SRB assay; settings: HCC 2998, 48 h, read-out: Activity; in short: as §1
A549 = assay: Anticancer activity against human A549 cells assessed as cell growth at 10^-5 M after 48 hrs by SRB assay; settings: A549, 48 h, read-out: Activity; in short: as §1
DU-145 = assay: Anticancer activity against human DU145 cells assessed as cell growth at 10^-5 M after 48 hrs by SRB assay; settings: DU-145, 48 h, read-out: Activity; in short: as §1
SK-MEL-28 = assay: Anticancer activity against human SK-MEL-28 cells assessed as cell growth at 10^-5 M after 48 hrs by SRB assay; settings: SK-MEL-28, 48 h, read-out: Activity
CCRF-CEM = assay: Anticancer activity against human CCRF-CEM cells assessed as cell growth at 10^-5 M after 48 hrs by SRB assay; settings: read-out: Activity; in short: as §1
Malme-3M = assay: Anticancer activity against human MALME-3M cells assessed as cell growth at 10^-5 M after 48 hrs by SRB assay; settings: read-out: Activity; in short: as §1
UACC-257 = assay: Anticancer activity against human UACC257 cells assessed as cell growth at 10^-5 M after 48 hrs by SRB assay; settings: UACC-257, 48 h, read-out: Activity; in short: as §2
RXF 393 = assay: Anticancer activity against human RXF393 cells assessed as cell growth at 10^-5 M after 48 hrs by SRB assay; settings: RXF 393, 48 h, read-out: Activity
SF-539 = assay: Anticancer activity against human SF539 cells assessed as cell growth at 10^-5 M after 48 hrs by SRB assay; settings: SF-539, 48 h, read-out: Activity
HOP-92 = assay: Anticancer activity against human HOP92 cells after 48 hrs by SRB assay; settings: HOP-92, 48 h; for CC50: read-out: LC50 (the source's name)
In short: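 NCI five-dose screen. Cells in RPMI 1640 with 5% FBS and 2 mM L-glutamine, seeded at 5000–40,000 cells/well according to doubling time, then pre-incubated 24 h at 37 °C in 5% CO2. Drugs dissolved in DMSO, five concentrations by 10-fold or 1/2-log dilution. Cells fixed with TCA, SRB-stained, A515 read. IC50 solved from [(Ti−Tz)/(C−Tz)]×100 = 50.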

RPMI-8226 = assay: Anticancer activity against human RPMI8226 cells assessed as cell growth at 10^-5 M after 48 hrs by SRB assay; settings: RPMI-8226, 48 h, read-out: Activity
A498 = assay: Anticancer activity against human A498 cells assessed as cell growth at 10^-5 M after 48 hrs by SRB assay; settings: A498, 48 h, read-out: Activity; in short: as §1
COLO 205 = assay: Anticancer activity against human COLO205 cells assessed as cell growth at 10^-5 M after 48 hrs by SRB assay; settings: COLO 205, 48 h, read-out: Activity; in short: as §1
MDA-MB-435 = assay: Anticancer activity against human MDA-MB-435 cells assessed as cell growth at 10^-5 M after 48 hrs by SRB assay; settings: MDA-MB-435, 48 h, read-out: Activity
786-0 = assay: Anticancer activity against human 786-0 cells assessed as cell growth at 10^-5 M after 48 hrs by SRB assay; settings: 786-0, 48 h, read-out: Activity; in short: as §1
IGROV-1 = assay: Anticancer activity against human IGROV1 cells assessed as cell growth at 10^-5 M after 48 hrs by SRB assay; settings: IGROV-1, 48 h, read-out: Activity; in short: as §1
NCI-H522 = assay: Anticancer activity against human NCI-H522 cells assessed as cell growth at 10^-5 M after 48 hrs by SRB assay; settings: NCI-H522, 48 h, read-out: Activity

Row | Compound | growth at 10 µM (HCT-15) [%] | growth at 10 µM (HOP-62) [%] | growth at 10 µM (NCI-H460) [%] | growth at 10 µM (SN12C) [%] | growth at 10 µM (NCI/ADR-RES) [%] | growth at 10 µM (KM12) [%] | growth at 10 µM (OVCAR-8) [%] | growth at 10 µM (SNB-75) [%] | growth at 10 µM (NCI-H23) [%] | growth at 10 µM (K562) [%] | growth at 10 µM (OVCAR-3) [%] | growth at 10 µM (SK-OV-3) [%] | growth at 10 µM (U-251) [%] | growth at 10 µM (HCC 2998) [%] | growth at 10 µM (A549) [%] | growth at 10 µM (DU-145) [%] | growth at 10 µM (SK-MEL-28) [%] | growth at 10 µM (CCRF-CEM) [%] | growth at 10 µM (Malme-3M) [%] | growth at 10 µM (UACC-257) [%] | other results
1 | COc1cccc(-c2nc3sccn3c2-c2ccnc(NCCNC(=O)Nc3cccc(C(F)(F)F)c3)n2)c1 | 45.9 | 98.9 | 45.1 | 68.8 | 27.2 | 33.5 | 21.3 | 71.8 | 83.8 | 39.9 | 66.3 | 78.6 | 58.1 | 40.8 | 44.4 | 79.8 | 78.4 | 27 | 85.1 | 69.5 | growth at 10 µM (RXF 393): 6.3%; growth at 10 µM (SF-539): 77.9%; GI50 (HOP-92): 0.853 µM; TGI (HOP-92): 9.47 µM; CC50 (HOP-92): > 100 µM; growth at 10 µM (RPMI-8226): 20.4%; growth at 10 µM (A498): 61.6%; growth at 10 µM (COLO 205): 57.6%; growth at 10 µM (MDA-MB-435): 21.5%; growth at 10 µM (786-0): 65.6%; growth at 10 µM (IGROV-1): 50.9%; growth at 10 µM (NCI-H522): 47.7%
2 | O=C(NCCNc1nccc(-c2c(-c3cccc(O)c3)nc3sccn23)n1)Nc1cccc(C(F)(F)F)c1 | 84.7 | 83.5 | 80.1 | 70.7 | 108 | 14.1 | 41.1 | 66.2 | 96.2 | 70.6 | 76.7 | 85 | 81.6 | 23 | 39.3 | 89 | 48.8 | 23.1 | 23.6 | 25.3 | growth at 10 µM (RXF 393): 26.2%; growth at 10 µM (SF-539): 98.5%; GI50 (HOP-92): 2.19 µM; TGI (HOP-92): 9.38 µM; CC50 (HOP-92): > 100 µM; growth at 10 µM (RPMI-8226): -4.81%; growth at 10 µM (A498): 111%; growth at 10 µM (COLO 205): 53.2%; growth at 10 µM (MDA-MB-435): -3.01%; growth at 10 µM (786-0): 79.4%; growth at 10 µM (IGROV-1): 65.6%; growth at 10 µM (NCI-H522): -5.9%
3 | O=C(NCCNc1nccc(-c2c(-c3cccc(O)c3)nc3sccn23)n1)c1ccccc1 | 88.4 | 119 | 42.4 | 66.4 | 99.7 | 75.9 | 66.6 | 54.4 | 82.6 | 62.8 | 92.3 | 65.1 | 61.9 | 97.8 | 56.3 | 90.5 | 37.8 | 47.3 | 9.31 | 11.3 | growth at 10 µM (RXF 393): 62.6%; growth at 10 µM (SF-539): 73.2%; GI50 (HOP-92): 2.22 µM; TGI (HOP-92): 33.2 µM; CC50 (HOP-92): > 100 µM; growth at 10 µM (RPMI-8226): 76.8%; growth at 10 µM (A498): 48%; growth at 10 µM (COLO 205): 48.5%; growth at 10 µM (MDA-MB-435): 24%; growth at 10 µM (786-0): 66.5%; growth at 10 µM (IGROV-1): 57.4%; growth at 10 µM (NCI-H522): 72.7%
4 | O=C(NCCNc1nccc(-c2c(-c3cccc(O)c3)nc3sccn23)n1)c1ccccc1O | 54.5 | 114 | 57 | 48 | 73.6 | 46.7 | 41.3 | 40.6 | 57.4 | 40.5 | 60.2 | 60.5 | 61.6 | 81 | 43.3 | 67.2 | 41.4 | 18.9 | 14.6 | 14.8 | growth at 10 µM (RXF 393): 50.9%; growth at 10 µM (SF-539): 61.9%; GI50 (HOP-92): 9.74 µM; TGI (HOP-92): 34.7 µM; CC50 (HOP-92): > 100 µM; growth at 10 µM (RPMI-8226): 11.6%; growth at 10 µM (A498): 104%; growth at 10 µM (COLO 205): 66.5%; growth at 10 µM (MDA-MB-435): 14.3%; growth at 10 µM (786-0): 64.6%; growth at 10 µM (IGROV-1): 31.6%; growth at 10 µM (NCI-H522): 29%

Source: ChEMBL document CHEMBL1914423, “New imidazo[2,1-b]thiazole derivatives: synthesis, in vitro anticancer evaluation, and in silico studies” (Eur J Med Chem, 2011)
